ChEMBL document CHEMBL1157592, “Design, synthesis and antimicrobial properties of non-hemolytic cationic alpha-cyclopeptoids” (Bioorg Med Chem, 2010)
≈ marks a conversion by molar mass, not a printed value. Calls of active or inactive are those of the source. The rule behind the calls is not given here. Square brackets hold non-standard residues; d marks the D form. Peptide text beside a SMILES is read from it. Nphe = O=C(O)CNCc1ccccc1; Nlys = NCCCCNCC(=O)O

Experiments:
Escherichia coli [1] = test: Membrane permeabilizing effect in Escherichia coli ATCC 25922 assessed as propidium iodide uptake at 250 uM after 180 mins by flow cytometry; type: functional, organism-based
Procedure, shortened: (§1)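 Log-phase bacteria at 1 × 10⁶ cells/mL in MH broth incubated with peptoid at 37 °C for various times. Propidium iodide (final 10 µg/mL) added, 4 min at 37 °C, then flow cytometry with ≥10,000 events. Read-out is % PI-positive cells, background (no peptoid) subtracted; triplicates, mean ± SD.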

Cryptococcus neoformans [2] = test: Antimicrobial activity against Cryptococcus neoformans L1 after 48 hrs by broth microdilution method; type: functional; conditions: L1, 48 h
Procedure, shortened: (§2)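 Fungi grown on Sabouraud agar at 30 °C for 48 h, suspended in PBS, turbidity read at 600 nm and adjusted in RPMI-1640. Twofold serial dilutions made in RPMI-1640, inoculum ~5 × 10⁴ cells/mL, incubated 30 °C for 48 h. MIC is the lowest concentration giving complete inhibition of visible growth, following NCCLS broth microdilution guidelines.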

Candida albicans [3] = test: Antimicrobial activity against Candida albicans ATCC 90029 after 48 hrs by broth microdilution method; type: functional; conditions: ATCC 90029, 48 h; procedure, shortened: as §2
Staphylococcus aureus [4] = test: Membrane permeabilizing effect in Staphylococcus aureus ATCC 25923 assessed as propidium iodide uptake at 250 uM after 60 mins by flow cytometry; type: functional; procedure, shortened: as §1
Candida albicans [5] = test: Membrane permeabilizing effect in Candida albicans ATCC 90029 assessed as propidium iodide uptake at 250 uM after 30 to 240 mins by flow cytometry; type: functional, organism-based
Procedure, shortened: as §1, with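 “Candida subcultured on Sabouraud agar, diluted in RPMI-1640 to” for “Log-phase bacteria at”, “10⁵” for “10⁶”, “and” for “in MH broth”, “30” for “37”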

Candida albicans [6] = test: Antimicrobial activity against Candida albicans L21 after 48 hrs by broth microdilution method; type: functional; conditions: L21, 48 h; procedure, shortened: as §2
Escherichia coli [7] = test: Antimicrobial activity against Escherichia coli ATCC 25922 after 18 hrs by broth microdilution method; type: functional; conditions: ATCC 25922, 18 h
Procedure, shortened: (§3)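 Strains grown at 37 °C in Mueller–Hinton broth and tested in logarithmic phase. Twofold serial dilutions made in MH broth, inoculum ~2.5 × 10⁵ cells/mL, incubated overnight (18 h) at 37 °C. MIC is the lowest concentration giving complete inhibition of visible growth, following NCCLS broth microdilution guidelines.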

Cryptococcus neoformans [8] = test: Antimicrobial activity against Cryptococcus neoformans ATCC 90112 after 48 hrs by broth microdilution method; type: functional; conditions: ATCC 90112, 48 h; procedure, shortened: as §2
Staphylococcus aureus [9] = test: Antimicrobial activity against Staphylococcus aureus ATCC 25923 after 18 hrs by broth microdilution method; type: functional; conditions: ATCC 25923, 18 h; procedure, shortened: as §3
Salmonella typhimurium = test: Antimicrobial activity against Salmonella Typhimurium ATCC 14028 after 18 hrs by broth microdilution method; type: functional, Salmonella enterica subsp. enterica serovar Typhimurium; conditions: Salmonella enterica, ATCC 14028, 18 h; procedure, shortened: as §3
Debaryomyces hansenii = test: Antimicrobial activity against Candida famata SA550 after 48 hrs by broth microdilution method; type: functional; conditions: SA550, 48 h; procedure, shortened: as §2
[10] = Toxicity in human RBCs assessed as induction of hemolysis at 20 uM relative to untreated control; type: cell-based, Erythrocyte; conditions: red blood cells (RBCs)
Candida albicans [11] = test: Membrane permeabilizing effect in Candida albicans ATCC 90029 assessed as propidium iodide uptake at 100 uM after 120 mins by flow cytometry; type: functional, organism-based
Procedure, shortened: as §1, with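 “Candida subcultured on Sabouraud agar, diluted in RPMI-1640 to” for “Log-phase bacteria at”, “10⁵” for “10⁶”, “and” for “in MH broth”, “30” for “37”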

Candida albicans [12] = test: Membrane permeabilizing effect in Candida albicans ATCC 90029 assessed as propidium iodide uptake at 100 uM after 120 to 240 mins by flow cytometry; type: functional
Procedure, shortened: as §1, with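 “Candida subcultured on Sabouraud agar, diluted in RPMI-1640 to” for “Log-phase bacteria at”, “10⁵” for “10⁶”, “and” for “in MH broth”, “30” for “37”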

[13] = Toxicity in human RBCs assessed as induction of hemolysis at 100 uM relative to untreated control; type: cell-based; conditions: erythrocyte
Procedure, shortened: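 Erythrocytes taken from fresh human blood anticoagulated with citrate-dextrose. A 0.5% (v/v) suspension in 10 mM phosphate buffer pH 7.4 with 139 mM NaCl was incubated with 100 µM cyclopeptoid for 60 min at 37 °C. Reaction stopped with cold buffer, centrifuged at 10,000g for 1 min, and the supernatant collected.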

SMILES | MIC (Cryptococcus neoformans [2]) [µM] | MIC (Candida albicans [3]) [µM] | MIC (Candida albicans [6]) [µM] | MIC (Escherichia coli [7]) [µM] | MIC (Cryptococcus neoformans [8]) [µM] | MIC (Staphylococcus aureus [9]) [µM] | MIC (Salmonella typhimurium) [µM] | MIC (Debaryomyces hansenii) [µM] | Activity (Escherichia coli [1]) | Activity (Staphylococcus aureus [4]) [%] | Activity (Candida albicans [5]) | hemolysis at 20 µM [10] [%] | Activity (Candida albicans [11]) | Activity (Candida albicans [12]) [%] | Activity [13]
NCCCCN(CC(=O)O)C(=O)CN(CCCCN)C(=O)CN(Cc1ccccc1)C(=O)CN(CCCCN)C(=O)CN(CCCCN)C(=O)CNCc1ccccc1 | > 1000 | > 1000 | > 1000 | > 1000 | > 1000 | > 1000 | > 1000 | > 1000 | – | – | – | – | – | – | –
NCCCCN1CC(=O)N(Cc2ccccc2)CC(=O)N(Cc2ccccc2)CC(=O)N(CCCCN)CC(=O)N(Cc2ccccc2)CC(=O)N(Cc2ccccc2)CC1=O (cyclo([Nlys][Nphe][Nphe][Nlys][Nphe][Nphe])) | 116 (≈ 98 µg/mL) | 465 (≈ 393 µg/mL) | 232 (≈ 196 µg/mL) | 465 (≈ 393 µg/mL) | 232 (≈ 196 µg/mL) | 465 (≈ 393 µg/mL) | 465 (≈ 393 µg/mL) | – | – | – | – | – | – | – | –
CC[C@H](C)[C@H](NC(=O)CN)C(=O)NCC(=O)N[C@@H](C)C(=O)N[C@H](C(=O)N[C@@H](CC(C)C)C(=O)N[C@@H](CCCCN)C(=O)N[C@H](C(=O)N[C@@H](CC(C)C)C(=O)N[C@H](C(=O)N[C@H](C(=O)NCC(=O)N[C@@H](CC(C)C)C(=O)N1CCC[C@H]1C(=O)N[C@@H](C)C(=O)N[C@@H](CC(C)C)C(=O)N[C@H](C(=O)N[C@@H](CO)C(=O)N[C@@H](Cc1c[nH]c2ccccc12)C(=O)N[C@H](C(=O)N[C@@H](CCCCN)C(=O)N[C@@H](CCCNC(=N)N)C(=O)N[C@@H](CCCCN)C(=O)N[C@@H](CCCNC(=N)N)C(=O)N[C@@H](CCC(N)=O)C(=O)N[C@@H](CCC(N)=O)C(N)=O)[C@@H](C)CC)[C@@H](C)CC)[C@@H](C)O)[C@@H](C)O)C(C)C)C(C)C [MELITTIN] | – | – | – | – | – | – | – | – | – | – | – | > 90 | – | – | –
O=C1CN(Cc2ccccc2)C(=O)CN(Cc2ccccc2)C(=O)CN(Cc2ccccc2)C(=O)CN(Cc2ccccc2)C(=O)CN(Cc2ccccc2)C(=O)CN1Cc1ccccc1 | > 1000 | > 1000 | > 1000 | > 1000 | > 1000 | > 1000 | > 1000 | – | – | – | – | – | – | – | –
NCCCCNCC(=O)N(CCCCN)CC(=O)N(CCCCN)CC(=O)N(CCCCN)CC(=O)N(CCCCN)CC(=O)N(CCCCN)CC(=O)O | > 1000 | > 1000 | 500 (≈ 394 µg/mL) | > 1000 | > 1000 | > 1000 | > 1000 | > 1000 | – | – | – | – | – | – | –
NCCCCN(CC(=O)N(CC(=O)N(CC(=O)N(CCCCN)CC(=O)N(CC(=O)O)Cc1ccccc1)Cc1ccccc1)Cc1ccccc1)C(=O)CNCc1ccccc1 (H-[Nphe][Nlys][Nphe][Nphe][Nlys][Nphe]-OH) | 788 (≈ 680 µg/mL) | > 1000 | > 1000 | > 1000 | > 1000 | > 1000 | > 1000 | – | – | – | – | – | – | – | –
NCCCCN1CC(=O)N(CCCCN)CC(=O)N(CCCCN)CC(=O)N(CCCCN)CC(=O)N(CCCCN)CC(=O)N(CCCCN)CC1=O.O=C(O)C(F)(F)F.O=C(O)C(F)(F)F.O=C(O)C(F)(F)F.O=C(O)C(F)(F)F.O=C(O)C(F)(F)F.O=C(O)C(F)(F)F | > 1000 | 10 | 5 | > 1000 | > 1000 | > 1000 | > 1000 | 5 | – | – | – | – | – | – | Non-toxic
O=C1CN(CCOCc2ccccc2)C(=O)CN(CCOCc2ccccc2)C(=O)CN(CCOCc2ccccc2)C(=O)CN(CCOCc2ccccc2)C(=O)CN(CCOCc2ccccc2)C(=O)CN1CCOCc1ccccc1 | > 1000 | > 1000 | > 1000 | > 1000 | > 1000 | > 1000 | > 1000 | – | – | – | – | – | – | – | –

The next lines start with results.

MIC (Cryptococcus neoformans [2]) [µM] | MIC (Candida albicans [3]) [µM] | MIC (Candida albicans [6]) [µM] | MIC (Escherichia coli [7]) [µM] | MIC (Cryptococcus neoformans [8]) [µM] | MIC (Staphylococcus aureus [9]) [µM] | MIC (Salmonella typhimurium) [µM] | MIC (Debaryomyces hansenii) [µM] | SMILES | Activity (Escherichia coli [1]) | Activity (Staphylococcus aureus [4]) [%] | Activity (Candida albicans [5]) | hemolysis at 20 µM [10] [%] | Activity (Candida albicans [11]) | Activity (Candida albicans [12]) [%] | Activity [13]
92 | 184 | 184 | 383 | 184 | 383 | > 766 | – | NCCCCN1CC(=O)N(CCOCc2ccccc2)CC(=O)N(CCCCN)CC(=O)N(CCOCc2ccccc2)CC(=O)N(CCCCN)CC(=O)N(CCOCc2ccccc2)CC1=O.O=C(O)C(F)(F)F.O=C(O)C(F)(F)F.O=C(O)C(F)(F)F | inactive | >40 | inactive | – | – | – | –
98 (≈ 100 µg/mL) | 196 (≈ 200 µg/mL) | 196 (≈ 200 µg/mL) | 392 (≈ 400 µg/mL) | 196 (≈ 200 µg/mL) | 392 (≈ 400 µg/mL) | > 792 | – | NCCCCN1CC(=O)N(CCOCc2ccccc2)CC(=O)N(CCOCc2ccccc2)CC(=O)N(CCCCN)CC(=O)N(CCOCc2ccccc2)CC(=O)N(CCOCc2ccccc2)CC1=O | – | – | – | – | – | – | –
90 (≈ 93.5 µg/mL) | 360 (≈ 374 µg/mL) | 360 (≈ 374 µg/mL) | 360 (≈ 374 µg/mL) | 180 (≈ 187 µg/mL) | > 720 | 720 (≈ 748 µg/mL) | – | NCCCCN(CC(=O)N(CCOCc1ccccc1)CC(=O)N(CCOCc1ccccc1)CC(=O)N(CCCCN)CC(=O)N(CCOCc1ccccc1)CC(=O)O)C(=O)CNCCOCc1ccccc1 | – | – | – | – | – | – | –
99 | 12 | 12 | 786 | 47 | > 1000 | > 1000 | 12 | NCCCCN1CC(=O)N(Cc2ccccc2)CC(=O)N(CCCCN)CC(=O)N(CCCCN)CC(=O)N(Cc2ccccc2)CC(=O)N(CCCCN)CC1=O.O=C(O)C(F)(F)F.O=C(O)C(F)(F)F.O=C(O)C(F)(F)F.O=C(O)C(F)(F)F (cyclo([Nlys][Nlys][Nphe][Nlys][Nlys][Nphe])) | – | – | – | – | Active | 50 | Non-toxic
